The record followed here is ChEMBL document CHEMBL1134677, “Synthesis and biological evaluation of a novel series of furans: ligands selective for estrogen receptor alpha” (J Med Chem, 2001).

For assay [1], the target named is Estrogen receptor beta (Homo sapiens) (UniProt Q92731). Description: Relative binding affinity towards estrogen receptor 2 determined by a competitive radiometric binding assay using 10 nM [3H]estradiol as the radioligand. In short, it runs like this: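 Competitive radiometric binding with purified human ERβ and 10 nM [3H]estradiol tracer. Hydroxylapatite captured the bound complex. Incubation was at 0 °C for 18–24 h. Competitors were dissolved in 1:1 DMF:TEA. RBA is relative to estradiol (100%). Duplicate independent experiments were run, with CV <0.3.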
Sequence of Estrogen receptor beta (Homo sapiens) (Q92731 whole entry): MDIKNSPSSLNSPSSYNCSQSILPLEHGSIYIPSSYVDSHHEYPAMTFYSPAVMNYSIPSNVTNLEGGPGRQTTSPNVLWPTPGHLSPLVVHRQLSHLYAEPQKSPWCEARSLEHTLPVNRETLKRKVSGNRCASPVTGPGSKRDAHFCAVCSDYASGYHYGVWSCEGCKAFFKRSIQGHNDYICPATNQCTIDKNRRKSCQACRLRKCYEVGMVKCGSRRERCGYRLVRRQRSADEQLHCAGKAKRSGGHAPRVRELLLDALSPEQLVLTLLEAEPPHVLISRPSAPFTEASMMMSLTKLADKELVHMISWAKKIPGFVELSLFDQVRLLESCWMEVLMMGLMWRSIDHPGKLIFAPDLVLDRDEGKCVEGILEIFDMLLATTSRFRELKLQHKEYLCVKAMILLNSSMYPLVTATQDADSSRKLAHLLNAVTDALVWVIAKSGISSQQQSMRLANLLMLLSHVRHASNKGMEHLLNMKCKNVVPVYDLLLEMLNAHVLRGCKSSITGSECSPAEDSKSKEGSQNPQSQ

In assay [2] the target is T1, Estrogen receptor (Homo sapiens) (UniProt P03372).
T1 sequence (whole entry): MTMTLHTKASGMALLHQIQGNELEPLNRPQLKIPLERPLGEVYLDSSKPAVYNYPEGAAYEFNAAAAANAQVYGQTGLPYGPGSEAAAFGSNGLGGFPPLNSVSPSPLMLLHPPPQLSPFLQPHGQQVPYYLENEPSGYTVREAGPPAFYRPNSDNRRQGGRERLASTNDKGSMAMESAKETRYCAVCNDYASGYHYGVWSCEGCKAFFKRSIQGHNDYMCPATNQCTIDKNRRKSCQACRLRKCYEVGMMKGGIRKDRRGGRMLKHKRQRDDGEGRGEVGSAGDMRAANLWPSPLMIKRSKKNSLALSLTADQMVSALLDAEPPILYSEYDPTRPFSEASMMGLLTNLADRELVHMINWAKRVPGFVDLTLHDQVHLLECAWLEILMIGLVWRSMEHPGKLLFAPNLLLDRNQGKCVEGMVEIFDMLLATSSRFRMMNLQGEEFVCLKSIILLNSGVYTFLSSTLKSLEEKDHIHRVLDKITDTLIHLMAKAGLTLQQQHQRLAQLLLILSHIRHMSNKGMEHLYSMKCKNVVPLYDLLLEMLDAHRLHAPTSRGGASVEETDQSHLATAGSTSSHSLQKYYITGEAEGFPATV
Description: Relative binding affinity for Estrogen receptor alpha compared 10 nM [3H]estradiol. In short, it runs like this:
(§1)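 Competitive radiometric binding with purified human ERα and 10 nM [3H]estradiol tracer. Bound receptor–ligand complex was adsorbed on hydroxylapatite. Incubation was at 0 °C for 18–24 h. Unlabeled competitors were dissolved in 1:1 DMF:TEA. RBA is expressed relative to estradiol (100%). Duplicate separate experiments were run, with CV <0.3.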

Assay [3] concerns Estrogen receptor (Ovis aries). Description: Relative binding affinity (RBA) for ER alpha using lamb uterine cytosol determined by a competitive radiometric binding assay using 10 nM [3H]estradiol as the radioligand. The note with it: Uterus.
Assay [4] has as its target T1, Estrogen receptor (Homo sapiens). The assay is described as follows: Relative binding affinity (RBA) for ER alpha (Estrogen receptor alpha) determined by a competitive radiometric binding assay using 10 nM [3H]estradiol as the radioligand. In short, it runs like this:
as §1

As to `CC(C)Cc1c(-c2ccc(O)cc2)nn(-c2ccc(O)cc2)c1-c1ccc(O)cc1`, the values for the relative binding affinity (RBA) in assay [1] and in assay [2] were 0.89 and 75, respectively.

For `Oc1ccc(-c2cc(-c3ccc(O)cc3)c(-c3ccccc3)s2)cc1`, the relative binding affinity (RBA) in assay [3] is 0.04.

Consider `Cc1c(-c2ccc(O)cc2)oc(-c2ccc(O)cc2)c1-c1ccc(O)cc1`, for which the relative binding affinity (RBA) stood at 0.62 in assay [1], 40 in assay [4] and 2.9 in assay [3].

As for `CCc1c(-c2ccc(O)cc2)oc(-c2ccccc2)c1-c1ccccc1`, the relative binding affinity (RBA) in assay [1] is 3.4; in assay [4], 10.8; in assay [3], 0.44.

Take `CCc1c(-c2ccc(O)cc2)oc(-c2ccccc2)c1-c1ccc(O)cc1`: the figures for the relative binding affinity (RBA) in assay [1], in assay [4] and in assay [3] were 7.1, 82 and 4.6, respectively.

With `CCCCc1c(-c2ccc(O)cc2)oc(-c2ccc(O)cc2)c1-c1ccc(O)cc1`, the relative binding affinity (RBA) amounted to 3.9 in assay [1], 21 in assay [4] and 1.3 in assay [3].

`Oc1ccc(-c2cc(-c3ccccc3)c(-c3ccc(O)cc3)s2)cc1` gave a relative binding affinity (RBA) in assay [3] of 0.03.

For `CCc1c(-c2ccc(O)cc2)oc(-c2ccc(O)cc2)c1-c1ccccc1`, the relative binding affinity (RBA) in assay [1] was 3; in assay [4] it was 16.5; in assay [3] it was 0.7.

Consider `CCc1c(-c2ccccc2)oc(-c2ccccc2)c1-c1ccc(O)cc1`, for which the relative binding affinity (RBA) in assay [1] was 0.07; in assay [4] it was 0.15; in assay [3], 0.02.

As to `CCc1c(-c2ccc(O)cc2)oc(-c2ccc(O)cc2)c1-c1ccc(O)cc1`, the relative binding affinity (RBA) was 140 in assay [4] and 6.5 in assay [3].

As to `CCc1c(-c2ccccc2)oc(-c2ccc(O)cc2)c1-c1ccccc1`, the values for the relative binding affinity (RBA) in assay [1], in assay [4] and in assay [3] were 2, 6.8 and 0.1, respectively.

Consider `CCc1c(-c2ccccc2)oc(-c2ccc(O)cc2)c1-c1ccc(O)cc1`, for which the relative binding affinity (RBA) in assay [1] was determined as 4.5; in assay [4] it was 14.8; in assay [3], 0.45.

For the compound `Oc1ccc(-c2cc(-c3ccc(O)cc3)c(-c3ccccc3)o2)cc1`, in assay [3], the relative binding affinity (RBA) was found to be 0.04.

With `CCCc1c(-c2ccc(O)cc2)oc(-c2ccc(O)cc2)c1-c1ccc(O)cc1`, the relative binding affinity (RBA) in assay [1] stood at 1.8; in assay [4] it was 100; in assay [3] it was 3.6.

In assay [3], `CCc1c(-c2ccc(O)cc2)cc(-c2ccccc2)n1-c1ccc(O)cc1` came in with a relative binding affinity (RBA) of 0.5.

Take `Oc1ccc(-c2oc(-c3ccc(O)cc3)c(-c3ccc(O)cc3)c2-c2ccc(O)cc2)cc1`: the results for the relative binding affinity (RBA) in assay [1], in assay [4] and in assay [3] were 0.25, 8.7 and 0.84, respectively.

Consider `CCCc1c(-c2ccc(O)cc2)oc(-c2ccccc2)c1-c1ccc(O)cc1`, for which the relative binding affinity (RBA) in assay [1] was 15; in assay [4], 140; in assay [3], 3.6.

Compound `Oc1ccc(-c2cc(-c3ccccc3)c(-c3ccc(O)cc3)o2)cc1` registered a relative binding affinity (RBA) in assay [3] of 0.13.

`CCCc1c(-c2ccc(O)cc2)nn(-c2ccc(O)cc2)c1-c1ccc(O)cc1`: the relative binding affinity (RBA) in assay [2] worked out at 49.
